Assay results taken from ChEMBL document CHEMBL1153726, “Synthesis and anticancer activity of sclerophytin-inspired hydroisobenzofurans” (Bioorg Med Chem Lett, 2009).

What was measured:
Assay type in all cases: functional
SF-295 = assay: Growth inhibition of human SF295 cells at 10 nM after 96 hrs by MTT assay; parameters: scale not given: the % may be the effect or the level left
KM12 = assay: Growth inhibition of human KM12 cells at 1 uM after 96 hrs by MTT assay; parameters: scale not given: the % may be the effect or the level left
SW-620 = assay: Growth inhibition of human SW620 cells at 10 uM after 96 hrs by MTT assay; parameters: scale not given: the % may be the effect or the level left
COLO 205 = assay: Growth inhibition of human COLO205 cells after 96 hrs by MTT assay; details: COLO 205, 96 h
UACC-257 [1] = assay: Growth inhibition of human UACC257 cells at 10 nM after 96 hrs by MTT assay; parameters: scale not given: the % may be the effect or the level left
SR = assay: Growth inhibition of human SR cells at 10 uM after 96 hrs by MTT assay; parameters: scale not given: the % may be the effect or the level left
SF-539 = assay: Growth inhibition of human SF539 cells at 100 nM after 96 hrs by MTT assay; parameters: scale not given: the % may be the effect or the level left
MDA-MB-468 = assay: Growth inhibition of human MDA-MB-468 cells after 96 hrs by MTT assay; details: MDA-MB-468, 96 h
Procedure, shortened: (§1)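 Run in the NCI 60 human tumour cell line panel as a five-dose assay. GI50 and LC50 were reported for each cell line.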

PC-3 [2] = assay: Growth inhibition of human PC3 cells at 1 nM after 96 hrs by MTT assay; parameters: scale not given: the % may be the effect or the level left
OVCAR-4 = assay: Growth inhibition of human OVCAR4 cells at 100 nM after 96 hrs by MTT assay; parameters: scale not given: the % may be the effect or the level left
NCI-H522 = assay: Growth inhibition of human NCI-H522 cells after 96 hrs by MTT assay; details: NCI-H522, 96 h; procedure, shortened: as §1
[3] = Growth inhibition of human Hs 578T cells at 100 nM after 96 hrs by MTT assay; parameters: scale not given: the % may be the effect or the level left
UACC-257 [4] = assay: Growth inhibition of human UACC257 cells at 10 uM after 96 hrs by MTT assay; parameters: scale not given: the % may be the effect or the level left
HOP-92 = assay: Growth inhibition of human HOP92 cells after 96 hrs by MTT assay; details: HOP-92, 96 h; procedure, shortened: as §1
M14 = assay: Growth inhibition of human M14 cells at 100 nM after 96 hrs by MTT assay; parameters: scale not given: the % may be the effect or the level left
SNB-75 = assay: Growth inhibition of human SNB75 cells at 1 nM after 96 hrs by MTT assay; parameters: scale not given: the % may be the effect or the level left
RXF 393 = assay: Growth inhibition of human RXF393 cells at 100 nM after 96 hrs by MTT assay; parameters: scale not given: the % may be the effect or the level left
CAKI-1 = assay: Growth inhibition of human Caki1 cells at 1 uM after 96 hrs by MTT assay; parameters: scale not given: the % may be the effect or the level left
NCI-H322M = assay: Growth inhibition of human NCI-H322M cells at 10 uM after 96 hrs by MTT assay; parameters: scale not given: the % may be the effect or the level left
IGROV-1 = assay: Growth inhibition of human IGROV1 cells at 10 uM after 96 hrs by MTT assay; parameters: scale not given: the % may be the effect or the level left
OVCAR-3 = assay: Growth inhibition of human OVCAR-3 cells at 1 uM after 96 hrs by MTT assay; parameters: scale not given: the % may be the effect or the level left
A498 = assay: Growth inhibition of human A498 cells after 96 hrs by MTT assay; details: A498, 96 h
MDA-MB-231 [5] = assay: Growth inhibition of human MDA-MB-231 cells at 1 uM after 96 hrs by MTT assay; parameters: scale not given: the % may be the effect or the level left
SN12C [6] = assay: Growth inhibition of human SN12C cells at 1 nM after 96 hrs by MTT assay; parameters: scale not given: the % may be the effect or the level left
EKVX = assay: Growth inhibition of human EKVX cells after 96 hrs by MTT assay; procedure, shortened: as §1
UO-31 = assay: Growth inhibition of human UO31 cells at 1 nM after 96 hrs by MTT assay; parameters: scale not given: the % may be the effect or the level left
SK-MEL-2 = assay: Growth inhibition of human SK-MEL-2 cells at 1 nM after 96 hrs by MTT assay; parameters: scale not given: the % may be the effect or the level left
MDA-MB-231 [7] = assay: Growth inhibition of human MDA-MB-231 cells after 96 hrs by MTT assay; details: MDA-MB-231, 96 h; procedure, shortened: as §1
K562 = assay: Growth inhibition of human K562 cells at 10 uM after 96 hrs by MTT assay; parameters: scale not given: the % may be the effect or the level left
HT-29 [8] = assay: Growth inhibition of human HT-29 cells at 1 nM after 96 hrs by MTT assay; parameters: scale not given: the % may be the effect or the level left
MDA-MB-435 = assay: Growth inhibition of human MDA-MB-435 cells at 1 uM after 96 hrs by MTT assay; parameters: scale not given: the % may be the effect or the level left
PC-3 [9] = assay: Growth inhibition of human PC3 cells at 100 nM after 96 hrs by MTT assay; parameters: scale not given: the % may be the effect or the level left
TK-10 = assay: Growth inhibition of human TK10 cells at 1 uM after 96 hrs by MTT assay; parameters: scale not given: the % may be the effect or the level left
SN12C [10] = assay: Growth inhibition of human SN12C cells at 100 nM after 96 hrs by MTT assay; parameters: scale not given: the % may be the effect or the level left
HT-29 [11] = assay: Growth inhibition of human HT-29 cells at 10 nM after 96 hrs by MTT assay; parameters: scale not given: the % may be the effect or the level left
BT-549 = assay: Growth inhibition of human BT549 cells after 96 hrs by MTT assay; details: BT-549, 96 h
MCF7 = assay: Growth inhibition of human MCF7 cells at 1 uM after 96 hrs by MTT assay; parameters: scale not given: the % may be the effect or the level left
SK-MEL-5 = assay: Growth inhibition of human SK-MEL-5 cells at 100 nM after 96 hrs by MTT assay; parameters: scale not given: the % may be the effect or the level left
[12] = Growth inhibition of human RPMI8266 cells at 100 nM after 96 hrs by MTT assay; parameters: scale not given: the % may be the effect or the level left
HCT-15 = assay: Growth inhibition of human HCT15 cells at 100 nM after 96 hrs by MTT assay; parameters: scale not given: the % may be the effect or the level left
[13] = read-out: LC50 (the source's name)
[14] = read-out: Log10GI50 (converted)
[15] = read-out: Log10LC50 (converted)

Q: Which results are given for `C=C(C)[C@H]1CC=C(C)C2=CO[C@@H](c3ccccc3F)[C@@H]21`?
A: Activity (SF-295): 92%; Activity (KM12): 24%; Activity (SW-620): 101.12%; GI50 (COLO 205; read-out: GI50): 9.77 µM; CC50 (COLO 205; [13]): 46.3 µM; GI50 (COLO 205; [14]): 9.77 µM; CC50 (COLO 205; [15]): 46.8 µM; TGI (COLO 205; read-out: Log10TGI (converted)): 21.4 µM; TGI (COLO 205; read-out: TGI): 21.5 µM; Activity (UACC-257 [1]): 90%; Activity (SR): 62.58%; Activity (SF-539): 84%; GI50 (MDA-MB-468; read-out: GI50): 1.43 µM; CC50 (MDA-MB-468; [13]): 66.1 µM; GI50 (MDA-MB-468; [14]): 1.45 µM; CC50 (MDA-MB-468; [15]): 66.1 µM; TGI (MDA-MB-468; read-out: Log10TGI (converted)): 14.1 µM; TGI (MDA-MB-468; read-out: TGI): 14.1 µM; Activity (PC-3 [2]): 95%; Activity (OVCAR-4): 76%; GI50 (NCI-H522; read-out: GI50): 3.13 µM; CC50 (NCI-H522; [13]): 45.5 µM; GI50 (NCI-H522; [14]): 3.16 µM; CC50 (NCI-H522; [15]): 45.7 µM; TGI (NCI-H522; read-out: Log10TGI (converted)): 17.4 µM; TGI (NCI-H522; read-out: TGI): 17.4 µM; Activity [3]: 67%; Activity (UACC-257 [4]): 76.82%; GI50 (HOP-92; read-out: GI50): 0.552 µM; CC50 (HOP-92; [13]): 26.8 µM; GI50 (HOP-92; [14]): 0.55 µM; CC50 (HOP-92; [15]): 26.9 µM; TGI (HOP-92; read-out: Log10TGI (converted)): 5.75 µM; TGI (HOP-92; read-out: TGI): 5.76 µM; Activity (M14): 80%; Activity (SNB-75): 85%; Activity (RXF 393): 84%; Activity (CAKI-1): 37%; Activity (NCI-H322M): 120.7%; Activity (IGROV-1): 65.74%; Activity (OVCAR-3): 12%; GI50 (A498; read-out: GI50): 2.34 µM; CC50 (A498; [13]): 26.5 µM; GI50 (A498; [14]): 2.34 µM; CC50 (A498; [15]): 26.3 µM; TGI (A498; read-out: Log10TGI (converted)): 7.08 µM; TGI (A498; read-out: TGI): 7.07 µM; Activity (MDA-MB-231 [5]): 43%; Activity (SN12C [6]): 85%; GI50 (EKVX; read-out: GI50): 3.37 µM; CC50 (EKVX; [13]): 80.3 µM; GI50 (EKVX; [14]): 3.39 µM; CC50 (EKVX; [15]): 79.4 µM; TGI (EKVX; read-out: Log10TGI (converted)): 19.5 µM; TGI (EKVX; read-out: TGI): 19.4 µM; Activity (UO-31): 89%; Activity (SK-MEL-2): 88%; GI50 (MDA-MB-231 [7]; read-out: GI50): 6.73 µM; CC50 (MDA-MB-231 [7]; [13]): 55.9 µM; GI50 (MDA-MB-231 [7]; [14]): 6.76 µM; CC50 (MDA-MB-231 [7]; [15]): 56.2 µM; TGI (MDA-MB-231 [7]; read-out: Log10TGI (converted)): 22.4 µM; TGI (MDA-MB-231 [7]; read-out: TGI): 22.3 µM; Activity (K562): 67.84%; Activity (HT-29 [8]): 98%; Activity (MDA-MB-435): 4%; Activity (PC-3 [9]): 70%; Activity (TK-10): 48%; Activity (SN12C [10]): 79%; Activity (HT-29 [11]): 92%; GI50 (BT-549; read-out: GI50): 1.72 µM; CC50 (BT-549; [13]): 34 µM; GI50 (BT-549; [14]): 1.7 µM; CC50 (BT-549; [15]): 33.9 µM; TGI (BT-549; read-out: Log10TGI (converted)): 8.32 µM; TGI (BT-549; read-out: TGI): 8.37 µM; Activity (MCF7): 26%; Activity (SK-MEL-5): 69%; Activity [12]: 23%; Activity (HCT-15): 84%
